Test results from PMC9217999 (Targeted Oncology, 2022).
“Also recorded” adds a separate entry of the source.

Assay: Safety and tolerability in iMATRIX-cobi Phase I/II study
Type: in vivo, human
In short: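 Patients aged 6 months to <30 years with relapsed/refractory solid tumors with MAPK pathway involvement. Oral test compound (20-mg tablet or suspension, with/without food) on Days 1–21 of 28-day cycles. Cumulative weekly weight-based dose rounded to 20 mg, capped at 60 mg/day. Rolling 6 escalation in cohorts of 3–6. Eye exams including OCT at baseline, cycle 1 Days 8/15, and each later cycle Day 1. All dosed patients evaluated.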

[1] = Dose escalation tablet (n = 18)

O=C(c1ccc(F)c(F)c1Nc1ccc(I)cc1F)N1CC(O)([C@@H]2CCCCN2)C1 [cobimetinib]
Treatment-related AE: Encephalopathy, G3 [1]: 1 (6) n (%) | Treatment-related AE: Encephalopathy, G4 [1]: 0 n (%) | Treatment-related AE: Erythema, G1 [1]: 2 (11) n (%) | Treatment-related AE: Erythema, G2 [1]: 0 n (%) | Treatment-related AE: Erythema, G3 [1]: 0 n (%) | Treatment-related AE: Erythema, G4 [1]: 0 n (%) | Treatment-related AE: Fatigue, G1 [1]: 2 (11) n (%) | Treatment-related AE: Fatigue, G2 [1]: 0 n (%) | Treatment-related AE: Fatigue, G3 [1]: 0 n (%) | Treatment-related AE: Fatigue, G4 [1]: 0 n (%) | Treatment-related AE: Headache, G1 [1]: 1 (6) n (%) | Treatment-related AE: Headache, G2 [1]: 0 n (%) | Treatment-related AE: Headache, G3 [1]: 1 (6) n (%) | Treatment-related AE: Headache, G4 [1]: 0 n (%) | Treatment-related AE: Nausea, G1 [1]: 3 (17) n (%) | Treatment-related AE: Nausea, G2 [1]: 0 n (%) | Treatment-related AE: Nausea, G3 [1]: 0 n (%) | Treatment-related AE: Nausea, G4 [1]: 0 n (%) | Treatment-related AE: Paronychia, G1 [1]: 0 n (%) | Treatment-related AE: Paronychia, G2 [1]: 0 n (%) | Treatment-related AE: Paronychia, G3 [1]: 0 n (%) | Treatment-related AE: Paronychia, G4 [1]: 0 n (%) | Treatment-related AE: Rash, G1 [1]: 3 (17) n (%) | Treatment-related AE: Rash, G2 [1]: 0 n (%) | Treatment-related AE: Rash, G3 [1]: 0 n (%) | Treatment-related AE: Rash, G4 [1]: 0 n (%) | Treatment-related AE: Transaminases increased, G1 [1]: 0 n (%) | Treatment-related AE: Transaminases increased, G2 [1]: 0 n (%) | Treatment-related AE: Transaminases increased, G3 [1]: 0 n (%) | Treatment-related AE: Transaminases increased, G4 [1]: 0 n (%) | Treatment-related AE: Vomiting, G1 [1]: 1 (6) n (%) | Treatment-related AE: Vomiting, G2 [1]: 2 (11) n (%) | Treatment-related AE: Vomiting, G3 [1]: 0 n (%) | Treatment-related AE: Vomiting, G4 [1]: 0 n (%) | Treatment-related AE: Weight increased, G1 [1]: 0 n (%) | Treatment-related AE: Weight increased, G2 [1]: 0 n (%) | Treatment-related AE: Weight increased, G3 [1]: 1 (6) n (%) | Treatment-related AE: Weight increased, G4 [1]: 0 n (%) | Any treatment-related AE, G1 (Dose expansion (n = 12)): 3 (25) n (%) | Any treatment-related AE, G2 (Dose expansion (n = 12)): 3 (25) n (%) | Any treatment-related AE, G3 (Dose expansion (n = 12)): 3 (25) n (%) | Any treatment-related AE, G4 (Dose expansion (n = 12)): 2 (17) n (%) | Treatment-related AE: ALT increased, G1 (Dose expansion (n = 12)): 1 (8) n (%) | Treatment-related AE: ALT increased, G2 (Dose expansion (n = 12)): 0 n (%) | Treatment-related AE: ALT increased, G3 (Dose expansion (n = 12)): 0 n (%) | Treatment-related AE: ALT increased, G4 (Dose expansion (n = 12)): 0 n (%) | Treatment-related AE: AST increased, G1 (Dose expansion (n = 12)): 1 (8) n (%) | Treatment-related AE: AST increased, G2 (Dose expansion (n = 12)): 0 n (%) | Treatment-related AE: AST increased, G3 (Dose expansion (n = 12)): 1 (8) n (%) | Treatment-related AE: AST increased, G4 (Dose expansion (n = 12)): 0 n (%) | Treatment-related AE: Abdominal pain, G1 (Dose expansion (n = 12)): 3 (25) n (%) | Treatment-related AE: Abdominal pain, G2 (Dose expansion (n = 12)): 0 n (%) | Treatment-related AE: Abdominal pain, G3 (Dose expansion (n = 12)): 0 n (%) | Treatment-related AE: Abdominal pain, G4 (Dose expansion (n = 12)): 0 n (%) | Treatment-related AE: Anemia, G1 (Dose expansion (n = 12)): 1 (8) n (%) | Treatment-related AE: Anemia, G2 (Dose expansion (n = 12)): 0 n (%) | Treatment-related AE: Anemia, G3 (Dose expansion (n = 12)): 1 (8) n (%) | Treatment-related AE: Anemia, G4 (Dose expansion (n = 12)): 0 n (%) | Treatment-related AE: Asthenia, G1 (Dose expansion (n = 12)): 0 n (%) | Treatment-related AE: Asthenia, G2 (Dose expansion (n = 12)): 0 n (%) | Treatment-related AE: Asthenia, G3 (Dose expansion (n = 12)): 1 (8) n (%) | Treatment-related AE: Asthenia, G4 (Dose expansion (n = 12)): 0 n (%) | Treatment-related AE: Blood CPK increased, G1 (Dose expansion (n = 12)): 0 n (%) | Treatment-related AE: Blood CPK increased, G2 (Dose expansion (n = 12)): 0 n (%) | Treatment-related AE: Blood CPK increased, G3 (Dose expansion (n = 12)): 1 (8) n (%) | Treatment-related AE: Blood CPK increased, G4 (Dose expansion (n = 12)): 1 (8) n (%) | Treatment-related AE: Chorioretinopathy, G1 (Dose expansion (n = 12)): 0 n (%) | Treatment-related AE: Chorioretinopathy, G2 (Dose expansion (n = 12)): 0 n (%) | Treatment-related AE: Chorioretinopathy, G3 (Dose expansion (n = 12)): 0 n (%) | Treatment-related AE: Chorioretinopathy, G4 (Dose expansion (n = 12)): 0 n (%) | Treatment-related AE: Constipation, G1 (Dose expansion (n = 12)): 0 n (%) | Treatment-related AE: Constipation, G2 (Dose expansion (n = 12)): 0 n (%) | Treatment-related AE: Constipation, G3 (Dose expansion (n = 12)): 0 n (%) | Treatment-related AE: Constipation, G4 (Dose expansion (n = 12)): 0 n (%) | Treatment-related AE: Decreased appetite, G1 (Dose expansion (n = 12)): 1 (8) n (%) | Treatment-related AE: Decreased appetite, G2 (Dose expansion (n = 12)): 0 n (%) | Treatment-related AE: Decreased appetite, G3 (Dose expansion (n = 12)): 0 n (%) | Treatment-related AE: Decreased appetite, G4 (Dose expansion (n = 12)): 0 n (%) | Treatment-related AE: Dermatitis acneiform, G1 (Dose expansion (n = 12)): 1 (8) n (%) | Treatment-related AE: Dermatitis acneiform, G2 (Dose expansion (n = 12)): 0 n (%) | Treatment-related AE: Dermatitis acneiform, G3 (Dose expansion (n = 12)): 0 n (%) | Treatment-related AE: Dermatitis acneiform, G4 (Dose expansion (n = 12)): 0 n (%) | Treatment-related AE: Diarrhea, G1 (Dose expansion (n = 12)): 4 (33) n (%) | Treatment-related AE: Diarrhea, G2 (Dose expansion (n = 12)): 0 n (%) | Treatment-related AE: Diarrhea, G3 (Dose expansion (n = 12)): 0 n (%) | Treatment-related AE: Diarrhea, G4 (Dose expansion (n = 12)): 0 n (%) | Treatment-related AE: Dry skin, G1 (Dose expansion (n = 12)): 1 (8) n (%) | Treatment-related AE: Dry skin, G2 (Dose expansion (n = 12)): 0 n (%) | Treatment-related AE: Dry skin, G3 (Dose expansion (n = 12)): 0 n (%) | Treatment-related AE: Dry skin, G4 (Dose expansion (n = 12)): 0 n (%) | Treatment-related AE: Encephalopathy, G1 (Dose expansion (n = 12)): 0 n (%) | Treatment-related AE: Encephalopathy, G2 (Dose expansion (n = 12)): 0 n (%) | Treatment-related AE: Encephalopathy, G3 (Dose expansion (n = 12)): 0 n (%) | Treatment-related AE: Encephalopathy, G4 (Dose expansion (n = 12)): 1 (8) n (%) | Treatment-related AE: Erythema, G1 (Dose expansion (n = 12)): 0 n (%) | Treatment-related AE: Erythema, G2 (Dose expansion (n = 12)): 0 n (%) | Treatment-related AE: Erythema, G3 (Dose expansion (n = 12)): 0 n (%) | Treatment-related AE: Erythema, G4 (Dose expansion (n = 12)): 0 n (%) | Treatment-related AE: Fatigue, G1 (Dose expansion (n = 12)): 2 (17) n (%) | Treatment-related AE: Fatigue, G2 (Dose expansion (n = 12)): 0 n (%) | Treatment-related AE: Fatigue, G3 (Dose expansion (n = 12)): 0 n (%) | Treatment-related AE: Fatigue, G4 (Dose expansion (n = 12)): 0 n (%) | Treatment-related AE: Headache, G1 (Dose expansion (n = 12)): 1 (8) n (%) | Treatment-related AE: Headache, G2 (Dose expansion (n = 12)): 0 n (%) | Treatment-related AE: Headache, G3 (Dose expansion (n = 12)): 0 n (%) | Treatment-related AE: Headache, G4 (Dose expansion (n = 12)): 0 n (%) | Treatment-related AE: Nausea, G1 (Dose expansion (n = 12)): 1 (8) n (%) | Treatment-related AE: Nausea, G2 (Dose expansion (n = 12)): 0 n (%) | Treatment-related AE: Nausea, G3 (Dose expansion (n = 12)): 0 n (%) | Treatment-related AE: Nausea, G4 (Dose expansion (n = 12)): 0 n (%) | Treatment-related AE: Paronychia, G1 (Dose expansion (n = 12)): 0 n (%) | Treatment-related AE: Paronychia, G2 (Dose expansion (n = 12)): 0 n (%) | Treatment-related AE: Paronychia, G3 (Dose expansion (n = 12)): 0 n (%) | Treatment-related AE: Paronychia, G4 (Dose expansion (n = 12)): 0 n (%) | Treatment-related AE: Rash, G1 (Dose expansion (n = 12)): 0 n (%) | Treatment-related AE: Rash, G2 (Dose expansion (n = 12)): 1 (8) n (%) | Treatment-related AE: Rash, G3 (Dose expansion (n = 12)): 0 n (%) | Treatment-related AE: Rash, G4 (Dose expansion (n = 12)): 0 n (%) | Treatment-related AE: Transaminases increased, G1 (Dose expansion (n = 12)): 0 n (%) | Treatment-related AE: Transaminases increased, G2 (Dose expansion (n = 12)): 0 n (%) | Treatment-related AE: Transaminases increased, G3 (Dose expansion (n = 12)): 0 n (%) | Treatment-related AE: Transaminases increased, G4 (Dose expansion (n = 12)): 0 n (%) | Treatment-related AE: Vomiting, G1 (Dose expansion (n = 12)): 4 (33) n (%) | Treatment-related AE: Vomiting, G2 (Dose expansion (n = 12)): 0 n (%) | Treatment-related AE: Vomiting, G3 (Dose expansion (n = 12)): 0 n (%) | Treatment-related AE: Vomiting, G4 (Dose expansion (n = 12)): 0 n (%) | Treatment-related AE: Weight increased, G1 (Dose expansion (n = 12)): 0 n (%) | Treatment-related AE: Weight increased, G2 (Dose expansion (n = 12)): 0 n (%) | Treatment-related AE: Weight increased, G3 (Dose expansion (n = 12)): 1 (8) n (%) | Treatment-related AE: Weight increased, G4 (Dose expansion (n = 12)): 0 n (%) | AESI aspartate aminotransferase increased (dose escalation suspension): 12% | AESI epistaxis (dose escalation suspension): 12% | AESI aspartate aminotransferase increased (dose escalation tablet): 6% | AESI epistaxis (dose escalation tablet): 17% | Deaths on study (eleven deaths, all due to PD): 20% | AESI aspartate aminotransferase increased (expansion): 17% | AESI creatine phosphokinase increased (expansion): 17% | Adverse events of special interest (AESI) (expansion): 50% | TRAEs leading to cobimetinib withdrawal (expansion): 8% | TRAEs leading to cobimetinib withdrawal (overall, six patients): 11% | Patients with DLTs (six patients, dose escalation, cycle 1): 11% | Adverse events of special interest (AESI) (suspension dose escalation): 50% | TRAEs leading to cobimetinib withdrawal (suspension dose escalation): 15% | TRAEs leading to cobimetinib withdrawal (events) (suspension dose escalation, 1.0 mg/kg): grade 2 epitheliopathy/keratitis | TRAEs leading to cobimetinib withdrawal (events) (suspension dose escalation, 1.33 mg/kg): grade 4 chorioretinopathy; also recorded: grade 2 ECG QT prolonged; also recorded: grade 1 serous retinal detachment | Pediatric recommended Phase II dose (RP2D), suspension (suspension, Days 1–21 of 28-day cycle): 1.0 mg/kg | TRAEs leading to cobimetinib withdrawal (tablet dose escalation): 6% | TRAEs leading to cobimetinib withdrawal (events) (tablet dose escalation, 1.0 mg/kg): grade 2 retinal detachment | Pediatric recommended Phase II dose (RP2D), tablet (tablet, Days 1–21 of 28-day cycle): 0.8 mg/kg
